The species entered for the first test is Cavia porcellus. The experiment in a line: Negative logarithm of compound concentration that reduced an LTD4-induced contraction of guinea pig ileum by 50%. The test is classed as functional. Put shortly: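 Ileum from male Hartley guinea pigs (200-400 g), with isometric tension recorded. Two, three or four antagonist concentrations were tested on a single ileum against a submaximal LTD4 contraction. The concentration giving 50% inhibition was extrapolated by linear regression and expressed as -log IC50.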
Turning to `CCCc1c(OCCCCCCCCCCc2nn[nH]n2)ccc(C(C)=O)c1O`, half-maximal inhibition (IC50) was put at 3.16 µM.

Consider `CCCc1c(OCCCCCCO)ccc(C(C)=O)c1O`, for which 3.98 µM corresponded to half-maximal inhibition (IC50).

The compound `CCCc1c(OCCCCCCN(C)C)ccc(C(C)=O)c1O` had an IC50 of 6.31 µM.

Compound `CCCc1c(OCCCCCCN2CCOCC2)ccc(C(C)=O)c1O` showed an IC50 of 3.16 µM.

`CCCc1c(OCCCCCCCC(=O)O)ccc(C(C)=O)c1O` had an IC50 of 0.794 µM.

`CCCc1c(OCCCCCCCCc2nn[nH]n2)ccc(C(C)=O)c1O` showed a half-maximal inhibitory concentration (IC50) of 0.316 µM.

The compound `CCCc1c(OCCCCCCCCCc2nn[nH]n2)ccc(C(C)=O)c1O` showed an IC50 of 0.251 µM.

In the case of `CCCc1c(OCCCCCCN2CCN(C)CC2)ccc(C(C)=O)c1O`, the IC50 was 5.01 µM.

With `CCCc1c(OCCCCCCCCCC(=O)O)ccc(C(C)=O)c1O`, 0.794 µM corresponded to half-maximal inhibition (IC50).

In a further test the test system is Cavia porcellus. The experiment in a line: Bronchospastic activity to prevent increase in total pulmonary impedance (TPI) in guinea pig when administered intravenously. The test is classed as functional. Put shortly: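 Anesthetized male Hartley guinea pigs (200-400 g), body temperature kept normal on an isothermal pad. Total pulmonary impedance was recorded with pressure transducers. LTD4 was given iv as randomized doses to build dose-response curves. The antagonist was given intravenously.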
`CCCc1c(OCCCCc2nnn[nH]2)ccc(C(C)=O)c1O` [TOMELUKAST] showed an Increase of 2.2%.

For `CCCc1c(OCCCCCCc2nn[nH]n2)ccc(C(C)=O)c1O`, the Increase amounted to 27.1%.

Consider `CCCc1c(OCCCCCc2nn[nH]n2)ccc(C(C)=O)c1O`, for which the Increase worked out at 25.6%.

The species named for a further test is Cavia porcellus. The test is described as follows: Percent inhibition LTD4-induced contraction of guinea pig ileum at 1 uM of concentration. The test is classed as functional. Put shortly: (§1)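 Percent reduction of LTD4-induced contraction of isolated ileum from male Hartley guinea pigs (200-400 g). The antagonist was tested at the single concentration stated, and contraction was measured isometrically as grams of force.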
For the compound `CCCc1c(OCCCc2nnn[nH]2)ccc(C(C)=O)c1O`, the Inhibition was 15%.

The species named for the next test is Cavia porcellus. The experiment in a line: Percent inhibition LTD4-induced contraction of guinea pig ileum at 30 uM of concentration. The test is classed as functional. In outline:
as §1
`CCCc1c(OCC(=O)O)ccc(C(C)=O)c1O`: the Inhibition was 8%.

As for `CCCc1c(OCCCC(=O)O)ccc(C(C)=O)c1O`, the Inhibition is on record as 43%.

Consider `CCCc1c(OCCC(=O)O)ccc(C(C)=O)c1O`, for which the Inhibition is listed as 23%.

Take `CCCc1c(OCc2nn[nH]n2)ccc(C(C)=O)c1O`: the Inhibition was 28%.

The next test is filed under the species Cavia porcellus. The experiment in a line: Percent inhibition LTD4-induced contraction of guinea pig ileum at 10 uM of concentration. The test is classed as functional. In outline:
as §1
In the case of `CCCc1c(OCCCCCC(=O)O)ccc(O)c1C(C)=O`, the Inhibition is reported as 0%.

The species named for the next test is Cavia porcellus. The test is described as follows: Percent inhibition LTD4-induced contraction of guinea pig ileum at 3 uM of concentration. The test is classed as functional. Put shortly: as §1
The compound `CCCc1c(OCCCCCC#N)ccc(C(C)=O)c1O` returned an Inhibition of 0%.

As for `CCCc1c(OCCCCCCCCCCCCc2nn[nH]n2)ccc(C(C)=O)c1O`, the Inhibition worked out at 47%.

Regarding `CC(=O)c1ccc(OCCCCCC(=O)O)cc1O`, the Inhibition worked out at 11%.

As for `CCCc1c(OCCCCCC(=O)O)ccc(C(=O)OC)c1O`, the Inhibition came to 21%.

The compound `CCCc1c(OCCCCCCCCCCC(=O)O)ccc(C(C)=O)c1O` returned an Inhibition of 79%.

`C=CCc1c(OCCCCCC(=O)O)ccc(C(C)=O)c1O` came in with an Inhibition of 29%.

The compound `CCCc1cc(C(C)=O)ccc1OCCCCCC(=O)O` gave an Inhibition of 0%.

Another test relates to cysteinyl leukotriene receptor (Cavia porcellus). The experiment in a line: Inhibition of LTD4-induced contraction of guinea pig ileum.
`CCCc1c(OCCCCCC(=O)O)ccc(C(=O)CC)c1O` displayed a pKB of 6.1.

For `CCCc1c(OCCCCCCc2nn[nH]n2)ccc(C(C)=O)c1O`, the pKB is 7.1.

In turn, `CCCc1c(OCCCCCc2nn[nH]n2)ccc(C(C)=O)c1O` displayed a pKB of 6.6.

In turn, `CCCc1c(OCCCCCC(=O)O)ccc(C(C)=O)c1O` registered a pKB of 6.

In turn, `CCCc1c(OCCCCCCC(=O)O)ccc(C(C)=O)c1O` returned a negative-log KB (pKB) of 5.7.

`CCCc1c(OCCCCC(=O)O)ccc(C(C)=O)c1O` displayed a pKB of 5.8.

In turn, `CCCc1c(OCCCCCCCc2nn[nH]n2)ccc(C(C)=O)c1O` showed a pKB of 7.

Regarding `CCCc1c(OCCCCCCCCC(=O)O)ccc(C(C)=O)c1O`, the pKB came out at 5.8.

What is called IC50 is the concentration that inhibits the measured activity by half. A low value points to inhibition by little substance. The term Inhibition denotes the drop in the measured response relative to a control, in per cent. As usually defined, the pKB is −log10 of the KB, conventionally taken in molar units.

Values taken from ChEMBL document CHEMBL1123719, “Leukotriene receptor antagonists. 1. Synthesis and structure-activity relationships of alkoxyacetophenone derivatives” (J Med Chem, 1987).
